# Reference: publication PMC4065498 (Chemical research in toxicology, 2010)
# Entries after “also recorded” stand apart in the source; their conditions may differ.
# T1: native CES1 in THP1 lysates (Homo sapiens, UniProt P23141)
# T1 sequence (P23141 18-567): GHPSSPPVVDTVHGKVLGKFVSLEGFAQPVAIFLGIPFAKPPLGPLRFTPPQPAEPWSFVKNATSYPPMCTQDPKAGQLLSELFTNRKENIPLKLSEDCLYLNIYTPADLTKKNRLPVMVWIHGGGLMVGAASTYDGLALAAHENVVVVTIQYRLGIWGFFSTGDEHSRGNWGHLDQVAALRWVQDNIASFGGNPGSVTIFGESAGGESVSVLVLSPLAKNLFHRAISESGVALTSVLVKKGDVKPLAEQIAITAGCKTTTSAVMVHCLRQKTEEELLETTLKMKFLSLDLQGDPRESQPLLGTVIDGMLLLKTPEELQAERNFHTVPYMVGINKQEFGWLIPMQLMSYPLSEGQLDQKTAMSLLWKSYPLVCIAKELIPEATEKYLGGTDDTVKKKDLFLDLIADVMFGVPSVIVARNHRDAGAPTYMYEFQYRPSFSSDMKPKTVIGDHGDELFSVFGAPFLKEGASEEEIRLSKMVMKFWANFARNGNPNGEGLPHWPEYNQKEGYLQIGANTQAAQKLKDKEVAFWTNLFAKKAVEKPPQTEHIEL
# T2: recombinant human CES1 (Homo sapiens, UniProt P23141)
# T2 sequence (P23141 18-567): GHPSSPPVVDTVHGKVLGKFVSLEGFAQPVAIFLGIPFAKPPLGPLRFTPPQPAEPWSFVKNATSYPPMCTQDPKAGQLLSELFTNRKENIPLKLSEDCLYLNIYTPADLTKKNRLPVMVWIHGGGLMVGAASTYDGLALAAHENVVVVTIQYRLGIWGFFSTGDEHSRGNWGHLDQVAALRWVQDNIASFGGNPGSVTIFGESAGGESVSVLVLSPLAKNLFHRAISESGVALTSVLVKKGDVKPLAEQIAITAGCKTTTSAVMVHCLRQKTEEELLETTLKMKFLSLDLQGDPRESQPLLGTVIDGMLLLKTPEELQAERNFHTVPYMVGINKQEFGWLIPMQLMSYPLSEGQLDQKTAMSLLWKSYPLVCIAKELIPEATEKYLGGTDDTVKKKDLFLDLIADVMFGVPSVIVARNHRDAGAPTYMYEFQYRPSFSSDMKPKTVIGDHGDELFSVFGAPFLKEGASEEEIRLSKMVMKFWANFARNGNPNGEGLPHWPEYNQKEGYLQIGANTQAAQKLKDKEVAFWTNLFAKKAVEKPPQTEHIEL
# T3: recombinant human CES2 (Homo sapiens, UniProt O00748)
# T3 sequence (O00748 27-559): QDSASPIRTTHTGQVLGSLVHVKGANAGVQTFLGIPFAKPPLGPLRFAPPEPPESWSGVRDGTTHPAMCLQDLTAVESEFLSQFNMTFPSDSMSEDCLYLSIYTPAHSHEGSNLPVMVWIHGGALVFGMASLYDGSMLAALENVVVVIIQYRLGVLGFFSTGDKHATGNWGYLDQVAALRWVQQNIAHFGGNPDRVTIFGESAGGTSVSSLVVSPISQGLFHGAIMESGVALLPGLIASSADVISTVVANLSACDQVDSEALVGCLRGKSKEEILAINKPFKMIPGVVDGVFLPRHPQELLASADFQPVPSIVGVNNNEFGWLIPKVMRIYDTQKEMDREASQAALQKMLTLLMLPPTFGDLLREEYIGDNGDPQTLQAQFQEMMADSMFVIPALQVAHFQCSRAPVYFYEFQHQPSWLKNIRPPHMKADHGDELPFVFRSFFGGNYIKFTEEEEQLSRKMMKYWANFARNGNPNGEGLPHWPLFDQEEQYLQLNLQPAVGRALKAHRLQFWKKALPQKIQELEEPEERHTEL
# B1: recombinant human CES2 (Homo sapiens) (protein)
# chain: QDSASPIRTTHTGQVLGSLVHVKGANAGVQTFLGIPFAKPPLGPLRFAPPEPPESWSGVRDGTTHPAMCLQDLTAVESEFLSQFNMTFPSDSMSEDCLYLSIYTPAHSHEGSNLPVMVWIHGGALVFGMASLYDGSMLAALENVVVVIIQYRLGVLGFFSTGDKHATGNWGYLDQVAALRWVQQNIAHFGGNPDRVTIFGESAGGTSVSSLVVSPISQGLFHGAIMESGVALLPGLIASSADVISTVVANLSACDQVDSEALVGCLRGKSKEEILAINKPFKMIPGVVDGVFLPRHPQELLASADFQPVPSIVGVNNNEFGWLIPKVMRIYDTQKEMDREASQAALQKMLTLLMLPPTFGDLLREEYIGDNGDPQTLQAQFQEMMADSMFVIPALQVAHFQCSRAPVYFYEFQHQPSWLKNIRPPHMKADHGDELPFVFRSFFGGNYIKFTEEEEQLSRKMMKYWANFARNGNPNGEGLPHWPLFDQEEQYLQLNLQPAVGRALKAHRLQFWKKALPQKIQELEEPEERHTEL
# B2: recombinant human CES1 (Homo sapiens) (protein)
# chain: GHPSSPPVVDTVHGKVLGKFVSLEGFAQPVAIFLGIPFAKPPLGPLRFTPPQPAEPWSFVKNATSYPPMCTQDPKAGQLLSELFTNRKENIPLKLSEDCLYLNIYTPADLTKKNRLPVMVWIHGGGLMVGAASTYDGLALAAHENVVVVTIQYRLGIWGFFSTGDEHSRGNWGHLDQVAALRWVQDNIASFGGNPGSVTIFGESAGGESVSVLVLSPLAKNLFHRAISESGVALTSVLVKKGDVKPLAEQIAITAGCKTTTSAVMVHCLRQKTEEELLETTLKMKFLSLDLQGDPRESQPLLGTVIDGMLLLKTPEELQAERNFHTVPYMVGINKQEFGWLIPMQLMSYPLSEGQLDQKTAMSLLWKSYPLVCIAKELIPEATEKYLGGTDDTVKKKDLFLDLIADVMFGVPSVIVARNHRDAGAPTYMYEFQYRPSFSSDMKPKTVIGDHGDELFSVFGAPFLKEGASEEEIRLSKMVMKFWANFARNGNPNGEGLPHWPEYNQKEGYLQIGANTQAAQKLKDKEVAFWTNLFAKKAVEKPPQTEHIEL
# How the values were obtained:
# [1] = test system: lipid glyceryl ester hydrolase activities of THP1 monocyte lysates
# [2] = biological target: T1, native CES1 in THP1 lysates; assay: Activity-based protein profiling with FP-biotin in THP1 lysate: CES1; type: biochemical; conditions: JZL184 as low as 0.1 μM
# How it was run: (§1)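 THP1 monocyte lysate (1 mg/ml protein in 50 mM Tris-HCl, pH 7.4) was labelled with 2 μM FP-biotin for 1 h at room temperature. Irreversible inhibitors were preincubated for 30 min (37°C) before the probe. For the reversible inhibitor, lysate received inhibitor, then 0.2 μM FP-biotin for 7.5 min, short of full labelling. Reactions were stopped in reducing SDS loading buffer (95°C, 5 min), run on SDS-PAGE and blotted with avidin-HRP.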
# recombinant human CES1 [3] = biological target: T2, recombinant human CES1; assay: Recombinant human CES1 activity using pNPV as substrate; type: biochemical; conditions: data not shown
# [4] = test system: 31-32kDa enzyme in THP1 lysates; assay: Activity-based protein profiling with FP-biotin in THP1 lysate: 31-32kDa enzyme; type: biochemical, human; conditions: concentrations as high as 100 μM, 30 min
# How it was run: as §1
# recombinant human CES1 [5] = biological target: T2, recombinant human CES1; assay: Hydrolysis of 2AG and PG-Gs by recombinant CES1; type: biochemical; conditions: amide-containing substrate
# recombinant human CES2 = biological target: T3, recombinant human CES2; assay: Hydrolysis of 2AG and PG-Gs by recombinant CES2; type: biochemical; conditions: amide-containing substrate
# THP1 macrophages = assay: In situ formation of PG-Gs by LPS-primed THP1 macrophages given exogenous 2AG; type: cell-based, human; conditions: indomethacin 3 μM added along with CPO prior to 2AG
# [6] = substrate: CCCCC/C=C\C/C=C\C/C=C\C/C=C\CCCC(=O)OC(CO)CO; assay: Hydrolysis of 2AG and PG-Gs by recombinant CES2; type: biochemical; conditions: other: human CES2; average ± SE of 2-4 independent experiments; pH 7.4; 37.0 °C
# [7] = substrate: CCCCC/C=C\C/C=C\C/C=C\C/C=C\CCCC(=O)OC(CO)CO; assay: Hydrolysis of 2AG and PG-Gs by recombinant CES1; type: biochemical; conditions: other: human CES1; average ± SE of 2-4 independent experiments; pH 7.4; 37.0 °C
molecule,measurement,setting,value
CN(Cc1cccc(-c2ccncc2)c1)C(=O)Oc1ccc(-c2ccc(C(N)=O)cc2)cc1 [WWL70],inhibition of 2AG hydrolytic activity in THP1 cell lysate,[1]; specific ABHD6 inhibitor,did not inhibit; also recorded: does not inhibit
O=C(Oc1ccc([N+](=O)[O-])cc1)N1CCC(C(O)(c2ccc3c(c2)OCO3)c2ccc3c(c2)OCO3)CC1 [JZL184],inhibition of CES1 in THP1 cell lysate (FP-biotin activity blot),[2],completely inhibit
same,reduction of PGF2α-G hydrolytic activity in THP1 monocyte lysate,[1]; maximal reduction by JZL184,80%
same,inhibition of recombinant human CES1 activity using pNPV as substrate,recombinant human CES1 [3],potently inhibit
same,inhibition of the 31-32kDa enzyme (FP-biotin activity probe),[4],not inhibited
"CCCCC/C=C\C/C=C\C/C=C\C/C=C\CCCC(=O)NCCO [AEA, arachidonoyl ethanolamide]",hydrolysis of AEA by recombinant CES1,recombinant human CES1 [5],neither enzyme could hydrolyze
same,hydrolysis of AEA by recombinant CES2,recombinant human CES2,neither enzyme could hydrolyze
COc1ccc2c(c1)c(CC(=O)O)c(C)n2C(=O)c1ccc(Cl)cc1 [indomethacin],formation of PG-Gs by THP1 macrophages,THP1 macrophages,blocked formation of PG-Gs
B1,Km,[6],46 ± 13 µM
same,kcat,[6],0.717 ± 0.0667 s⁻¹
B2,Km,[7],49 ± 11 µM
same,kcat,[7],0.983 ± 0.0667 s⁻¹
